# Shown are actives, neighbours in structure and some others; about 2.2% of the full set was active somewhere.
# PfG6PD inh = PfG6PD (Plasmodium falciparum) enzyme inhibition; AID 504690; actives 0.78% (n = 350,000); PfGluPho enzyme, NADPH resazurin-diaphorase fluorescence; inhibition, % at 20 µM;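 active = inhibition reaching at least a set limit at 20 µM in the primary screen, cut at about 59% in these data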;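 note: 0% = DMSO wells with substrate and 100% = DMSO wells lacking glucose-6-phosphate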
# Neddylation inh = inhibitors of human cullin neddylation. TR-FRET cullin neddylation, biochemical. inhibition, % at 25 µM. actives 0.58% (n = 360,000). AID 651699; in the data active = inhibition above about 36%
# HKDC1 inhibitor = inhibitors of human hexokinase HKDC1; actives 0.16% (n = 340,000); Q2TB90; recombinant HKDC1, G6PDH/diaphorase resazurin coupled fluorescence; inhibition, % at 20 µM;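 active = inhibition above about 35% when tested at 20 µM, limit read from the data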;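 note: plate controls were DMSO wells with enzyme for no effect and DMSO wells lacking enzyme for full effect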
# Target sequence (Q2TB90 whole entry, looked up): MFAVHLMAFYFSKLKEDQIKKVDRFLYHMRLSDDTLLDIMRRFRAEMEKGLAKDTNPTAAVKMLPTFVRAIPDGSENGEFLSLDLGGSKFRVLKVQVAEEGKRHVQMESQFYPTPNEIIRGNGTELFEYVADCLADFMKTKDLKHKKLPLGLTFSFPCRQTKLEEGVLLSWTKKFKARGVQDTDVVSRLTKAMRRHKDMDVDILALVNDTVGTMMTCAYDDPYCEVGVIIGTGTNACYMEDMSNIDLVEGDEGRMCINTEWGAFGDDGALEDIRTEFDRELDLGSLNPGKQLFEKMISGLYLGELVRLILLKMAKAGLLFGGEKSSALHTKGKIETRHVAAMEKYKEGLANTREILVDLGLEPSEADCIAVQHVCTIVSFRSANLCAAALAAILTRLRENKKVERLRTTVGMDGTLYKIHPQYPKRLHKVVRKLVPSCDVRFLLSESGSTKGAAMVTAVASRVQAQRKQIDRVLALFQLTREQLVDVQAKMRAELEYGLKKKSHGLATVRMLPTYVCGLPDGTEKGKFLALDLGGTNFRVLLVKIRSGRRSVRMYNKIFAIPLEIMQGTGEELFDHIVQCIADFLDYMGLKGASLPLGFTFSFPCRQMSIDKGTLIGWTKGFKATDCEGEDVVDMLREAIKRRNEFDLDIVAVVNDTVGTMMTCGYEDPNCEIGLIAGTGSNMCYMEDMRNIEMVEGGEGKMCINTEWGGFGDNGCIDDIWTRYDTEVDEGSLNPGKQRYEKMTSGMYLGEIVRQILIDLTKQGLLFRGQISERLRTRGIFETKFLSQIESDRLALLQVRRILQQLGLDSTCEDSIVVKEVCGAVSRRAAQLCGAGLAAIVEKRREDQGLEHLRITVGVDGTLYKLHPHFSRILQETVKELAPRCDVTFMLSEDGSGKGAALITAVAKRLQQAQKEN
#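 Material – in-house recombinant HK5 (HKDC1) enzyme · Quantity – HKDC1 at 5 µg/mL · Buffer or medium – pH 8.0 Tris buffer with 10 mM MgCl2 · Reagent – glucose with 1 mM ATP · Dosing – single 20 µM dose · Times – reaction time 90 min, room temperature, protected from light · Technique – resorufin fluorescence at 613 nm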
# PfM18AAP inh = PfM18AAP enzyme inhibition; recombinant PfM18AAP, H-Glu-NHMec fluorogenic cleavage; inhibition, % at 7.35 µM; actives 1.2% (n = 290,000);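 active = inhibition above the campaign mean inhibition over all tested compounds plus 3 SD, cut at about 28% in these data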;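 note: 0% = plate median of test compound wells and 100% = 2 mM ZnCl2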
# Neddyl conf = confirmation of human cullin neddylation inhibitors; shares compounds with Neddylation inh; TR-FRET cullin neddylation biochemical assay; calls only at 25 µM; actives 13% (n = 1,800); in the data active = inhibition above about 40%;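 note: neddylation substrate is the cullin 1 ring ligase complex with SKP2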
# The depositor's hits bear a star; i = inactive; · = no result given; + = active, no number.
SMILES,PfG6PD inh,Neddylation inh,HKDC1 inhibitor,PfM18AAP inh,Neddyl conf
O=C(CSc1nc2[nH]ncc2c(=O)[nH]1)c1ccc(Cl)cc1,·,·,·,20.9,·
COc1cc(OC)cc(C(=O)NC(=S)NNC(=O)[C@H]2C[C@@H]2c2ccccc2)c1,-6.4,57.8*,-29.8,23.5,·
Cc1[nH]n(-c2ccccc2)c(=O)c1C(c1cccc([N+](=O)[O-])c1)c1c(C)[nH]n(-c2ccccc2)c1=O,-22.8,-13.1,-1.1,24.6,·
O=S(=O)(c1ccccc1)N1CCNCC1,5.0,5.1,0.2,·,·
COc1ccc(-c2csc(NC(=O)c3cc(-c4cccs4)nc4ccccc34)n2)c(OC)c1,4.5,43.6*,-14.1,0.9,i
CCCCCCc1c(C)c2ccc(OCC(=O)N3CCC[C@H]3C(=O)O)c(C)c2oc1=O,-7.0,49.0*,3.8,1.6,·
COc1ccc(CCNC(=O)CC2Nc3cc(C)c(C)cc3NC2=O)cc1OC (stereo not given),18.9,40.2*,4.5,10.1,i
CSc1ccccc1NC(=O)CN(C)C(=O)COc1cccc2cccnc12,6.5,-23.2,17.1,·,·
COCC1CCCCN1Cc1cn(-c2ccccc2)nc1-c1ccc2c(c1)OCO2 (stereo not given),1.4,44.9*,-0.5,-3.2,i
COc1ccc(S(=O)(=O)Nc2nc3ccccc3nc2Nc2cccc(C(=O)O)c2)cc1,-50.6,41.8*,3.7,8.3,i
Cc1ccc2c(c1)c1c3n2CC(=C2C(=O)OC(C)(C)OC2=O)NC3CCC1 (stereo not given),-6.4,44.8*,-9.1,0.9,i
Cc1cc(C)n(-c2ccc3nnc(C)n3n2)n1,-14.0,36.2*,-0.1,-0.4,i
Nc1c(C(=O)N/N=C/c2cccnc2)oc2nc(-c3ccccc3)cc(-c3ccco3)c12,17.5,37.2*,-2.5,9.1,i
O=C(COc1ccc(Cl)cc1)OCC(=O)N1CCCCCC1,-0.5,-6.3,-4.9,-1.5,·
NC(=O)CCC(=O)N1CCCC(C(=O)c2ccc3c4c(cccc24)CC3)C1 (stereo not given),8.6,44.3*,-5.5,0.2,i
CC(C)(C)OC(=O)N1CCC(C(=O)Nc2cccc(C(=O)NC3CC3)c2)CC1,-1.0,2.1,-4.5,·,·
CC(C)(C)CC(C)(C)NCC(=O)Nc1c2c(nc3ccccc13)CCC2,0.0,1.3,-9.2,5.7,·
COc1ccc(C(C(=O)NCC2CCCO2)N(C(=O)c2snc(C(N)=O)c2N)c2ccccc2)cc1OC (stereo not given),-17.2,50.1*,-0.7,-1.9,+
Cc1cc(NC(=O)c2nn(C)c(C)c2Br)no1,17.1,5.1,-5.5,-1.7,·
CN(C)S(=O)(=O)c1cccc(NC(=O)c2ccc3c(c2)OCCO3)c1,1.5,12.2,-0.9,·,·
C[C@@H]1CN([C@H](C)CO)C(=O)CCCn2nncc2CO[C@@H]1CN(C)S(C)(=O)=O,-24.3,-8.0,·,·,·
Nc1nc(Br)c2c(F)cccc2c1-c1ccc(F)cc1,13.4,39.8*,-3.5,-8.0,i
CCOC(=O)c1c(C)n(-c2ccc(C)cc2)c2c(CC(C)=O)c(Br)c(OC)c(O)c12,-13.2,6.2,-4.4,1.1,·
COc1ccc(-n2ccc(-c3nn(-c4cccc(C(F)(F)F)c4)ccc3=O)n2)cc1,24.6,-9.9,-4.9,-2.0,·
O=c1cc(-c2ccccc2F)nc(-c2ccccc2F)o1,-5.0,3.2,2.1,-0.4,·
SMILES,PfG6PD inh,Neddylation inh,HKDC1 inhibitor,PfM18AAP inh,Neddyl conf
CN1CC(=O)N(CC(=O)Nc2ccc(N3CCOCC3)cc2)C1=O,-13.7,8.5,-6.6,·,·
COc1ccccc1NS(=O)(=O)c1cccc(C(=O)N/N=C/c2ccc(N3CCOCC3)cc2)c1,-1.2,41.0*,-5.5,7.7,i
CC1CCN(C(=O)c2cc(S(=O)(=O)N3CCCCC3)c[nH]2)CC1,7.8,-11.6,-4.6,1.3,·
COc1ccccc1C(=O)Nc1nnc(S(=O)(=O)N2CCN(c3ccc(F)cc3)CC2)s1,1.0,-17.6,-4.7,-3.4,·
O=C(CNC(=O)c1ccccc1F)OCn1nnc2ccccc2c1=O,-0.5,-14.0,-4.5,·,·
Fc1cc2[nH]c(=S)[nH]c2cc1Cl,37.5,37.6*,3.9,13.5,i
CC1CCc2c(sc(N)c2C(N)=O)C1 (stereo not given),51.1,40.2*,0.9,28.9*,i
O=c1c2ccccc2nc2c3ccccc3cnn12,-8.1,43.8*,-2.2,1.0,i
NC(=O)c1c(NC(=S)Nc2ccccc2)sc2c1CCCC2,7.7,-48.7,7.3,25.6,·
CC(C)C(=O)N(c1cc2sc(=O)oc2c2ccccc12)S(=O)(=O)c1cccs1,74.5*,-0.1,45.0*,-36.8,·
COCCNC(=O)C(=O)Nc1cc2c3c(c1)CCC(=O)N3CCC2,-4.9,12.3,-3.5,2.6,·
c1ccc(OCCNc2nc(NCC3CC3)nc3ccsc23)cc1,·,-1.3,·,·,·
OC[C@@H]1CCCN1Cc1cn(-c2ccccc2)nc1-c1ccc2c(c1)OCO2,-15.7,39.6*,-0.6,0.7,i
COc1ccc(OCC(=O)N/N=C/c2ccc(N(C)C)cc2)cc1,-9.1,44.8*,-5.5,2.9,+
COc1ccc(C(=O)Cn2c(=O)c(CCC(=O)O)nn3c4ccccc4nc23)cc1OC,5.7,39.1*,-0.4,6.8,+
O=C(Cc1ccccc1)NNC(=O)C1CC=CCC1 (stereo not given),-10.3,-4.4,-2.1,-3.5,·
CC(C)(C)NC(=O)C(c1ccnc2ccccc12)n1c(=O)c(-c2ccccc2)nc2ccccc21 (stereo not given),·,45.2*,·,·,i
COC(=O)CSC1=C(C#N)C(c2ccc(C(C)C)cc2)CC(=O)N1 (stereo not given),-4.9,-22.0,3.9,4.2,·
CCC(=O)N(Cc1ccco1)Cc1cc2cc3c(cc2[nH]c1=O)OCO3,-2.0,40.8*,-5.2,-13.4,i
CN(C(=O)c1cccc(NC(=O)Cc2ccc(NC(=O)C3CCN(C(=O)C4CCCC4)CC3)cc2)c1)C1CC1,-0.9,-1.9,-4.9,·,·
COc1cccc(/C=C/C(=O)OCC(=O)c2cc(C)n(CC3CCCO3)c2C)c1OC (stereo not given),16.9,42.9*,0.7,3.6,i
Nc1nc2c(c(=O)[nH]1)CN(Cc1ccccc1)CC2,12.4,40.4*,-5.7,·,i
CCOC(=O)c1ccc(-c2ccc(/C=N/NC(=O)CN(c3ccccc3Cl)S(C)(=O)=O)o2)cc1,11.1,50.6*,1.3,2.5,i
C[C@H](O)[C@@H]1C(=O)N2CCc3c([nH]c4ccccc34)[C@@H]2C[C@@H]1N(C)Cc1ccc(Cl)cc1,-10.3,43.9*,·,·,i
CCCC[n+]1ccn(-c2nc3ccccc3nc2[N-]S(=O)(=O)c2ccc(Br)cc2)c1,-12.9,-125.0,5.9,-5.8,·
C=CCOc1ccccc1CN(CCc1ccccc1)C(=O)c1cccc(S(C)(=O)=O)c1,3.9,7.0,3.8,-8.0,·
O=C(Nc1cc(Cl)cc(Cl)c1)C1CCCC1,30.2,3.7,-3.3,4.7,·
Clc1ccccc1-c1nc2ccccc2[nH]1,12.1,5.2,-2.7,5.1,·
